Compounds with a hit are over-represented: about 1.7% of the library has one in this group of screens.
UBC13 polyUb – inhibitors of human UBC13 polyubiquitin chain formation; TR-FRET; inhibition, % at 20 µM; 330,000 compounds, 0.47% hits; AID 485273; in the data active = inhibition above about 45%, passing the limit was not always enough; inconclusive = no clear call, values can overlap the other calls
Target sequence (P61088 whole entry, looked up): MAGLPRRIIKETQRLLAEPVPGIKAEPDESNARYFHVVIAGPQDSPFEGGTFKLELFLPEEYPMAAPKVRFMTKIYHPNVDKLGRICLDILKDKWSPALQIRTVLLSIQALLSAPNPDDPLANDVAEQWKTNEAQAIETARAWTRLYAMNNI
Apaf-1 inh – inhibitors of human Apaf-1 apoptosome. AID 489030. 330,000 compounds, 0.71% hits. O14727. inhibition, % at 20 µM. reconstituted apoptosome caspase-3 activity, DEVD-Rh110 fluorescence; active = inhibition of at least 40% at 20 µM;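 note: plate controls were DMSO wells for no effect and DEVD-CHO caspase inhibitor wells for full effect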
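System: reconstituted apoptosome with Apaf-1, cytochrome c, caspase-9, procaspase-3, dATP; Signal: Rh110 fluorescence intensity; Schedule: 30 min compound preincubation, 50 min activation, room temperature; Reagent: cytochrome c trigger plus (Z-DEVD)2-Rh110 caspase-3 substrate.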
ZTA counter – blocks Epstein-Barr virus ZTA, an EBNA-1 counter-screen | P03206 | ZTA-DNA binding, fluorescence polarization | inhibition, % at 11 µM | 320,000 compounds, 0.15% hits | AID 2234; in the data active = inhibition above about 33%
Target sequence (P03206 whole entry, looked up): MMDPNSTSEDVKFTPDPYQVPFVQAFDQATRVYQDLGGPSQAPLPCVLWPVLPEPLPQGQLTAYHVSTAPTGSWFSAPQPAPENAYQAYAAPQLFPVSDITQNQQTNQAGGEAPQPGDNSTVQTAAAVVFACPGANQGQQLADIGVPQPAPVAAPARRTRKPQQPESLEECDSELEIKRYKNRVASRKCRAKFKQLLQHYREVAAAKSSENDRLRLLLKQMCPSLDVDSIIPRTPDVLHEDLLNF
PREPL inh – human PREPL enzyme inhibition | AID 2751 | Q4J6C6 | 320,000 compounds, 0.68% hits | recombinant PREPL, fluorescence polarization activity-based probe | inhibition, % at 5.96 µM; in the data active = inhibition above about 43%;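 note: 0% = enzyme with DMSO and 100% = wells lacking enzyme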
EBNA-1 inhibitor – blocks EBNA-1 binding to DNA. EBNA-1 DNA binding, fluorescence polarization. inhibition, % at 14.8 µM. 300,000 compounds, 0.34% hits. AID 1950; in the data active = inhibition above about 28%
Apaf-1 inh conf2 – Apaf-1 inhibition, single-dose confirmed; shares compounds with Apaf-1 inh; reconstituted apoptosome, caspase-3 DEVD-Rh110 fluorescence; inhibition, % at 20 µM; 1,800 compounds, 25% hits;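 active = mean inhibition of at least 40% at 20 µM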;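 note: plate controls were DMSO wells for no effect and DEVD-CHO caspase inhibitor control wells for full effect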
Rh110 interf inh – Rh110 signal interference in Apaf-1 inhibitor counter-screen; 1,800 tested, under 10 active; shares compounds with Apaf-1 inh; Rh110 fluorescence interference, quenched caspase reaction; activation (fluorescence interference), % at 20 µM;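 active = signal rise of 40% or more at 20 µM, treated as a fluorescence artifact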
Fluor interf inh – shows fluorescence interference in the Apaf-1 inhibitor assay format; shares compounds with Apaf-1 inh; fluorescence interference counterscreen, Apaf-1 assay format; IC50, µM; 460 tested, under 10 active; call rule not given here
* hit, by the source's call; ? = inconclusive; · = no result given; + = active, no number.

SMILES	UBC13 polyUb	Apaf-1 inh	ZTA counter	PREPL inh	EBNA-1 inhibitor	Apaf-1 inh conf2	Rh110 interf inh	others
Cc1nn(CC(O)Cn2c3c(c4ccccc42)CCN(C)C3=O)c(C)c1Br (stereo not given)	11	5	-5	14	-4	·	·
CCN(CC)c1nc(N)c2c(N)nc(OC)cc2c1C#N	6	46*	-1	24	-4	4	1
CC1(C)Cc2cccc(OCC(=O)N3CCN(c4cccc(C(F)(F)F)c4)CC3)c2O1	14	45*	2	24	5	45*	9	Fluor interf inh=>100
Cc1ccccc1Sc1ncnc2onc(C)c12	4	-1	5	-3	-2	·	·
CCc1ccc(N2C(=O)C(Cl)=C(Nc3ccc(C(=O)N4CCCC4)cc3)C2=O)cc1	-54	41*	-22	15	·	7	10
Cc1ccc(C)c(N2CCN(c3ccc4cc(S(=O)(=O)N5CCCCC5)ccc4n3)CC2)c1	?	16	-6	12	-12	·	·
COc1ccc(CNC(=O)Nc2cccc(Cl)c2)cc1	-4	-5	·	·	·	·	·
COCCN(Cc1ccccc1)C(=O)C1CCN(S(=O)(=O)c2ccc3c(c2)OCCO3)CC1	14	49*	18	10	·	33	12
COc1ccc(NS(=O)(=O)c2cccc(C(=O)N3CCCCCCC3)c2)cc1	26	45*	-1	1	·	39	17
COc1ccc(C2=NOC(Cn3nc(-c4ccccc4)cc3C(=O)O)C2)cc1 (stereo not given)	-31	-1	-1	8	·	·	·
COc1ccc(S(=O)(=O)N2CCOCC2)cc1NC(=O)c1ccc2c(c1)OCCO2	8	3	14	-1	10	·	·
Cc1c(Cl)cccc1-n1c(SCC(=O)N(C)Cc2ccccc2)nnc1-c1ccncc1	-2	11	0	-23	4	·	·
N#Cc1sc2nc(-c3ccccc3)cc(-c3ccco3)c2c1N	-17	90*	6	34	6	14	-4
CN(C)C(=O)c1ccc(NC(=O)COc2cccc(Oc3ccccc3)c2)cc1	32	61*	-7	8	10	35	5
Oc1cc(NCCN2CCOCC2)cc2cccnc12	-32	92*	·	12	·	80*	-4	Fluor interf inh=>100
CCOC(=O)c1c(NC(=O)c2ccco2)n(C2CCCCC2)c2nc3ccccc3nc12	-31	88*	15	11	1	36	1
CCOc1ccc(-n2nc3ccc(N)cc3n2)cc1	-26	84*	·	·	·	24	2
COc1cc2c(cc1OC)C(c1ccc(-c3cc(Cl)ccc3Cl)o1)=NCC2	6	32	-1	-12	5	·	·
Cc1ccc(-c2cc(-c3ccco3)c3c(N)c(C(=O)NN)oc3n2)cc1	-41	30	-13	-2	1	·	·
CCCCOc1cc(NCc2ccccc2)c2ncn(C(C)C)c2c1	26	61*	·	29	·	47*	14	Fluor interf inh=>100
CN1CCCc2cc(C=O)ccc21	-7	2	4	28	7	·	·
O=C(NN=c1c(=O)c2ccccc2c1=O)c1ccccc1	-56	96*	-3	-6	3	98*	1	Fluor interf inh=>100
Cc1ccc(/C=C2\SC(=S)N(CCC(=O)NCCCN3CCOCC3)C2=O)cc1	1	0	-6	23	-4	·	·
C=CCn1c(COc2cccc(C)c2)nnc1SC(C)C(=O)NC1CC1 (stereo not given)	26	41*	13	-5	·	47*	6	Fluor interf inh=>100
Cc1nc2ccccc2c(=O)n1NC(=O)c1ccccc1Br	9	-3	7	-14	8	·	·
SMILES	UBC13 polyUb	Apaf-1 inh	ZTA counter	PREPL inh	EBNA-1 inhibitor	Apaf-1 inh conf2	Rh110 interf inh	others
CNc1nccc(-c2ccc(F)cc2)c1C#N	23	3	5	8	-2	·	·
CC1CC2(CCCCC2)N2C(=O)C(=O)c3cccc1c32 (stereo not given)	-11	41*	4	13	8	41*	5	Fluor interf inh=>100
O=C(NCc1ccc(C(F)(F)F)cc1)c1ccc2c(c1)S(=O)(=O)c1ccccc1C2=O	-2	9	3	8	5	·	·
CCCCn1c(SCC(=O)Nc2cc(C)on2)nc2ccsc2c1=O	6	-8	-8	12	2	·	·
Cc1cc(/C=C2\SC(=O)N(C)C2=O)c(C)n1-c1ccc(O)cc1	-7	71*	3	16	-8	18	9
CC(=O)N(c1ccccc1C)C1CCCC1	1	-2	2	-6	13	·	·
CC(C)c1ccc(NC(=O)C2CCCN(S(=O)(=O)c3ccc4c(c3)C(C)(C)C(=O)N4C)C2)cc1 (stereo not given)	-1	29	-2	18	8	·	·
CCN1/C(=C/C(C)=C/c2sc3ccccc3[n+]2CC)Sc2ccccc21	-251	53*	-2	-403	-1	61*	30	Fluor interf inh=51*
COC(=O)c1cc(Nc2cc(C)c3c(O)cccc3n2)cc(C(=O)OC)c1	-7	18	-10	-4	-13	·	·
COc1ccc(NC(=O)C2CCC(=O)N2S(=O)(=O)c2ccc(C)cc2)cc1Cl (stereo not given)	0	9	-4	6	-9	·	·
Oc1ccc(/C=N/Nc2cc(N3CCCC3)nc(N3CCCC3)n2)cc1O	3	60*	11	13	3	89*	3	Fluor interf inh=>100
O=C(NCC1CCCO1)c1ccc2[nH]c3c(c2c1)CCCC3 (stereo not given)	-7	9	·	·	·	·	·
O=C1N=C(N2CCN(c3ccccc3)CC2)S/C1=C\c1ccco1	-9	19	-19	23	7	·	·
CC(=O)Nc1ccc(C(=O)NC(C)c2ccc(-n3ccnc3)cc2)cc1 (stereo not given)	-2	8	-9	16	-1	·	·
COCCCOc1cc(NCc2ccccc2)c2ncn(C(C)C)c2c1	3	41*	·	21	·	27	7
CN(C)c1ccc(NC(=O)Oc2ccccc2)cc1	-11	48*	+	21	52*	11	3
COc1ccc(OC)c(C2/C(=C(\O)c3ccc(OC)c(Cl)c3)C(=O)C(=O)N2CCN(C)C)c1 (stereo not given)	-1	1	16	4	13	·	·
Cc1cccc(N2CCN(S(=O)(=O)c3cc4c(cc3Cl)NC(=O)CO4)CC2)c1C	3	14	-9	7	-4	·	·
CN1CCN(S(=O)(=O)c2ccc(SCCOc3ccc(Cl)cc3)nc2)CC1	31	51*	-10	40	·	15	7
O=C(COC(=O)c1ccc(CO)cc1)Nc1ccc2ccccc2c1	-8	-9	3	-3	·	·	·
Oc1cccc(NC(=S)N=Nc2c(O)[nH]c3ccccc23)c1	?	-26	-4	13	-3	·	·
COc1ccc(-n2c(N)c(C(=O)NCC3CCCO3)c3nc4ccccc4nc32)c(OC)c1 (stereo not given)	-28	66*	3	15	3	27	12
COc1cc(NCc2ccccc2)c2ncn(Cc3ccccc3)c2c1	6	50*	·	20	·	28	4
O=C(C1=C[C@H](c2ccccc2)C[C@H](OCCCCO)O1)N1CCN(Cc2ccc3c(c2)OCO3)CC1	9	1	-8	22	-1	·	·
O=C(CCNC(=O)c1ccc(Cl)cc1)NCCCN1CCOCC1	31	48*	-20	6	·	36	-3

Screens deposited in PubChem BioAssay by several laboratories.
